Bioassay records deposited in PubChem by several laboratories.
Sampled rows, rich in hits. Any-hit rate of the full collection: about 4.8%.
CHOP UPR activ – activators of apoptotic arm of unfolded protein response (CHOP) | CHO-CHOP luciferase reporter, UPR activation, luminescence; percent of tunicamycin response over DMSO baseline | AID 449763 | activation, % at 10 µM | 330,000 tested, 0.34% active;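 active = at 10 µM dose, activation of 40% or more, normalized to positive control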;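 also: 100% = tunicamycin at 10 µg/mL and 0% = DMSO alone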
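assay system = CHO CHOP reporter cells | amount = 500 CHO-CHOP cells per well | buffer or medium = F12 with 10% FBS | incubation = 16-18 h cell attachment, then 6 h compound exposure, 37 °C | detection = luminescence read with Steady-Glo | read-out = percent activation relative to tunicamycin control | controls = tunicamycin high control, DMSO low control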
XBP1 UPR activ – activators of adaptive arm of unfolded protein response (XBP1); CHO-XBP1 luciferase reporter, IRE1-XBP1 UPR activation, luminescence; percent of tunicamycin response, DMSO as zero; activation, % at 20 µM; 330,000 tested, 0.33% active; AID 463104;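 active = versus positive control, 20 µM dose yields 30% or more activation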;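 also: 100% = tunicamycin at 10 µg/mL and 0% = DMSO only wells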
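Test system: CHO-XBP1 luciferase reporter cells | Buffer or medium: Serum-containing F12 medium, 10% FBS | Schedule: 6 h compound exposure at 37 °C, 5% CO2 | Detection: Steady-Glo luciferase glow luminescence, 10 min after reagent addition | Read-out basis: Activation, % of tunicamycin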
CSC inhib – blocks cancer stem cells. cancer stem cell-like cells viability, luminescence. inhibition, % at 7.5 µM. 300,000 tested, 1.1% active. AID 2717; in the data active = inhibition above about 75%; inconclusive = no clear call, values can overlap the other calls; tested in HMLE shEcad cells
Mdm2 MdmX PPI – inhibitors of human Mdm2/MdmX interaction; SaOS-2 split-luciferase Mdm2/MdmX complementation, luminescence; inhibition, % at 8 µM; O15151+Q00987; AID 485346; 330,000 tested, 3% active;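 active = inhibition of at least 50% at 8 µM in the primary screen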
Target sequence (O15151 whole entry, looked up): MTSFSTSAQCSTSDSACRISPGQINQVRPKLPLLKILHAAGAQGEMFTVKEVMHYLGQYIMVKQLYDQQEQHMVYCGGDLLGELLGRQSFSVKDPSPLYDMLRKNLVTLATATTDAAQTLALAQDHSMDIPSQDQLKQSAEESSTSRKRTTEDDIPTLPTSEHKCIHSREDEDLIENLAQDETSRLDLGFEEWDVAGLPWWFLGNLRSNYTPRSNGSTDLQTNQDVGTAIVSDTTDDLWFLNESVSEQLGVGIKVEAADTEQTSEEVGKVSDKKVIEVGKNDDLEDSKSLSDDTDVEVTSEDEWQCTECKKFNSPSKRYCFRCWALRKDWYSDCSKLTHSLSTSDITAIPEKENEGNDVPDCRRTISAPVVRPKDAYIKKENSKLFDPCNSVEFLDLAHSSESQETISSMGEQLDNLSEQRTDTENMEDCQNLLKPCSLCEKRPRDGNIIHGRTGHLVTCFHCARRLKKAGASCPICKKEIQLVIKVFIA
Target sequence (Q00987 whole entry, looked up): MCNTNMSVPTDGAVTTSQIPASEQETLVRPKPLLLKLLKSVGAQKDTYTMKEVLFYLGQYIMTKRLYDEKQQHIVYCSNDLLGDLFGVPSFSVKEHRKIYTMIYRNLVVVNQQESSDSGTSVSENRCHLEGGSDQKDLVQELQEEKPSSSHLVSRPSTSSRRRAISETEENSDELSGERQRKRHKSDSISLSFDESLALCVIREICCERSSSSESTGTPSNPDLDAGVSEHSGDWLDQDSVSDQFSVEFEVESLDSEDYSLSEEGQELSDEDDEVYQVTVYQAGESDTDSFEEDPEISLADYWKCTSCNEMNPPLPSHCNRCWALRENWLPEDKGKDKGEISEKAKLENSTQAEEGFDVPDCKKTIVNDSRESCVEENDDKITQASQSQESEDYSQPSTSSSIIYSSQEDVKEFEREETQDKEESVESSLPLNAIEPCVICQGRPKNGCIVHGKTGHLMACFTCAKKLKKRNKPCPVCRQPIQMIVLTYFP
SKKanGAS inh – blocks kanamycin growth of S. pyogenes SKKanGAS strain; BacTiter-Glo, 6 h; 300,000 tested, 1.3% active; inhibition, % at 7.5 µM;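 active = mean replicate score, as percent of positive control median, at least 50; inconclusive = mean below 50 but one replicate at or above 50; inactive = mean and every replicate below 50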;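 also: strain carries kanamycin resistance gene driven by streptokinase promoter and grows in 40 µg/ml kanamycin; loss of luminescence reflects streptokinase promoter inhibition or plain growth inhibition; 0% = median of DMSO wells and 100% = positive control at its reference dose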
Beta cell apopt – beta cell apoptosis inhibition; protection from apoptosis, % (concentration not given with the values); 300,000 tested, 0.8% active; INS-1E cytokine-induced death, ATP luminescence, 48 h; percent of positive-control rescue, neutral wells zero;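 active = Every replicate reaches about 75%, or at least half do and their mean reaches it too, limit read from the data; inconclusive = At least half of replicates reach the limit but their mean does not; inactive = Under half of replicates reach the limit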;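 also: 0% = cytokine-treated negative control wells and 100% = positive control rescue; higher means more ATP so stronger rescue from cytokine killing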
Mdm2-MdmX conf – human Mdm2/MdmX binding inhibition, confirmed | shares compounds with Mdm2 MdmX PPI | inhibition, % at 8 µM | AID 489028 | luminescent assay | 10,000 tested, 55% active; in the data active = inhibition above about 40%
Full FLuc ctr – full-length luciferase inhibition in Mdm2/MdmX counter-screen | shares compounds with Mdm2 MdmX PPI | SaOS-2 full-length luciferase counterscreen, luminescence | inhibition, % at 8 µM | 6,200 tested, 77% active | AID 504607;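 active = mean inhibition at 8 µM reaching about 37%, which flags the compound as non-specific, limit read from the data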;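 also: p53-null SaOS-2 cells with luciferase driven by a doxycycline-inducible promoter; compound on cells about two nights before reading with doxycycline added after day one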
* hit, by the source's call; u = inconclusive; x = not tested or not shown.

SMILES | CHOP UPR activ | XBP1 UPR activ | CSC inhib | Mdm2 MdmX PPI | SKKanGAS inh | Beta cell apopt | Mdm2-MdmX conf | Full FLuc ctr
O=S(=O)(NCCCCNS(=O)(=O)c1c(F)cccc1F)c1ccc2c(c1)OCCO2 | -1.9 | 1.7 | 4.1 | 17.5 | x | -4.0 | x | x
COc1ccc(-n2c(O)c(C=Nc3ccccc3)c3ccccc3c2=O)cc1OC | 1.3 | -0.6 | -8.3 | 80.4* | 4.4 | 14.0 | 10.9 | x
CCCN(CCC)S(=O)(=O)c1ccc(C)cc1 | 0.2 | -9.7 | -4.3 | -8.5 | -2.8 | -0.1 | x | x
Cn1c(=O)n(C)c2cc(NC(=O)CCl)ccc21 | -0.2 | 3.3 | -5.9 | 69.4* | -25.4 | -20.8 | 67.0* | 45.7*
CCCn1ncc2c(Nc3ccc(C)c(C)c3)ncnc21 | 4.9 | 2.5 | -10.6 | 7.6 | 10.8 | -6.5 | x | x
Cc1nc2c(-c3ccc(F)cc3)c(C)nn2c(C)c1CCC(=O)Nc1ccccc1 | 1.6 | -2.1 | -2.3 | 23.7 | 36.8 | 7.5 | x | x
Cc1ccc(Cl)cc1N1CCN(CC(O)COC(C)C)CC1 (stereo unspecified) | 1.5 | -0.5 | 8.0 | -5.2 | -5.6 | -4.2 | x | x
COc1ccc(-c2nc(-c3ccccc3)nc(N3CCN(C)CC3)c2C#N)cc1 | -0.3 | 9.9 | 45.5 | 47.2 | 13.5 | x | x | x
CC(C)(C)n1nnnc1C(c1cccs1)N(Cc1ccc(Cl)cc1)CC1CCCO1 (stereo unspecified) | 1.7 | -0.2 | 27.3 | 56.3* | 18.3 | 6.7 | 57.1* | 70.3*
CCOC(=O)[C@@H]1[C@H]2COc3cc(OC)ccc3[C@H]2N2C(=O)N(c3ccc(C(F)(F)F)cc3)C(=O)[C@]12C | -1.6 | 3.2 | 102.0* | 91.3* | x | 107.9* | 17.6 | x
CCC1(c2ccc(Cl)cc2)NC(=O)N(CC(=O)N2CCN(C(=O)c3ccco3)CC2)C1=O (stereo unspecified) | -1.4 | -1.4 | 5.8 | -2.9 | x | 1.5 | x | x
Cc1cc(Nc2ccc(Cl)cc2)nc(NCc2ccccc2)n1 | 4.3 | 13.0 | 39.1 | 63.1* | 11.6 | 15.8 | 41.6* | 74.9*
O=C(Nc1cccc(Cl)c1)c1ccccc1 | 1.8 | 3.6 | 7.9 | -23.8 | x | -0.2 | x | x
Cc1cc(NC(=O)CCC(=O)N(CC(=O)NCC2CCCO2)c2cccc(F)c2)no1 (stereo unspecified) | -1.3 | -0.5 | 1.4 | 3.9 | 12.9 | -1.5 | x | x
C=C(C(=O)c1ccccc1)C(c1ccccc1)C(C)C(=O)c1ccccc1 (stereo unspecified) | 1.6 | -0.7 | 110.8* | 92.1* | 18.6 | x | 62.5* | 44.0*
Cc1cc(C)c2c(N)c(C(=O)c3ccc(Cl)cc3Cl)sc2n1 | -1.6 | 3.6 | 10.8 | 70.5* | -6.4 | 15.9 | 75.2* | 59.6*
CCCNC(=O)C(Cc1ccc(Cl)cc1)NC(=O)c1ccc(-c2ccccc2)cc1 (stereo unspecified) | 6.0 | 6.5 | 5.0 | 58.7* | x | 24.4 | 17.2 | x
O=C(/C=C/c1ccc(OC2CSC2)cc1)c1ccccc1 | 6.3 | 3.5 | -2.5 | -97.1 | 7.9 | 1.7 | x | x
CCCOc1ccccc1C1CC(=O)Nc2cc3c(cc21)OCCO3 (stereo unspecified) | -1.1 | 2.7 | 30.7 | 52.4* | 2.1 | 26.0 | 49.5* | 61.4*
On1c2c(c3c4nonc4ccc31)CCCC2 | -2.9 | -2.9 | -9.9 | 17.1 | 17.2 | -9.2 | x | x
CCCCn1c(N)c(N(CC(C)C)C(=O)c2ccc(Cl)c(S(=O)(=O)N3CCCC3)c2)c(=O)[nH]c1=O | 1.4 | 0.1 | 10.7 | 13.1 | 1.2 | 2.2 | x | x
COc1ccc(CNC(=O)Cn2nnc(-c3ccc(NC(=O)C4CCCCC4)cc3)n2)cc1 | 4.4 | 2.5 | 8.5 | 61.1* | -10.3 | 2.6 | 15.2 | x
CCOC(=O)CN1C(=O)/C(=C/c2c(F)cccc2Cl)Oc2ccccc21 | 2.0 | -0.9 | 16.2 | 9.0 | 18.8 | -1.0 | x | x
CCc1cccc(NC(=O)CCCn2nc(C)c3c(C)n(-c4ccccc4)nc3c2=O)c1 | 2.4 | -0.3 | -2.2 | 18.6 | -1.8 | -2.0 | x | x
COc1ccc(OC)c(Nc2nc(N)c([N+](=O)[O-])c(N3CCOCC3)n2)c1 | 0.1 | 11.2 | -3.9 | 30.0 | 1.4 | 8.0 | x | x
SMILES | CHOP UPR activ | XBP1 UPR activ | CSC inhib | Mdm2 MdmX PPI | SKKanGAS inh | Beta cell apopt | Mdm2-MdmX conf | Full FLuc ctr
COc1ccc2sc(-c3ccc(N(C)C)cc3)c(C#Cc3cncn3C)c2c1 | 4.1 | 4.8 | 104.1* | 74.1* | x | 7.6 | 27.8 | x
O=C(OCn1nnc2ccccc2c1=O)c1cccc(S(=O)(=O)N2CCOCC2)c1 | 0.8 | -1.1 | x | -33.1 | x | -7.1 | x | x
Cc1ccc(N2C(=O)N(CC(=O)N3c4ccccc4CC3C)C(=O)C2C)cc1 (stereo unspecified) | 0.4 | -2.0 | x | 5.7 | x | x | x | x
Oc1cc(Nc2ccccc2)cc2cccnc12 | 12.8 | 10.9 | x | 66.8* | x | 36.2 | 30.6 | x
O=C(C[C@@H]1C/C=C\C[C@H](Cc2ccc(F)cc2)C(=O)OC[C@@H](c2ccccc2)NC1=O)NCCO | -0.3 | -3.0 | 14.6 | 11.5 | x | -6.2 | x | x
C=CCNC(=O)c1c(O)c2cccc3c2n(c1=O)CCC3 | -1.6 | -0.1 | 5.2 | 66.3* | -0.5 | x | 56.3* | 52.7*
Oc1ccc(-c2cn3ccccc3n2)cc1 | 3.9 | 1.6 | -4.0 | -30.5 | 0.9 | 4.8 | x | x
COc1ccc2cc1Oc1ccc(cc1)C[C@H]1c3cc(c(OC)cc3CCN1C)Oc1c(OC)c(OC)cc3c1[C@H](C2)N(C)CC3 | 9.6 | -2.3 | -6.0 | 100.4* | -7.9 | 5.3 | 99.5* | 51.5*
CCOC(=O)C1CCCN(c2ccc(NC(=O)c3snc4c(=O)[nH]c(C)nc34)cc2)C1 (stereo unspecified) | 16.5 | 17.4 | -7.8 | 69.9* | 21.2 | 23.2 | 40.7* | 87.6*
Cc1cc2ccccn2c1C(=O)c1ccc(NN)c([N+](=O)[O-])c1 | 0.3 | 2.6 | -7.7 | 61.7* | 24.6 | -5.2 | 28.1 | x
Cn1c(=O)c2c([nH]c(OCc3ccc(Cl)cc3Cl)[n+]2Cc2ccc(F)cc2)n(C)c1=O | 4.9 | 25.7 | 2.2 | 56.9* | 8.5 | 5.9 | 13.2 | x
C(=C1/CCCC2=C1Nc1ncnn1C2c1ccccc1)/c1ccccc1 (stereo unspecified) | 6.3 | -7.8 | 40.7 | 75.7* | -6.2 | -16.6 | 84.0* | 11.2
Cc1c(C(=O)NCCC2=CCCCC2)oc2ccc(S(=O)(=O)N3CCOCC3)cc12 | 3.6 | -0.3 | 16.0 | 53.8* | x | 14.2 | 34.5 | x
COc1ccc(S(=O)(=O)N(C)c2ccc(C(=O)NCc3ccccn3)cc2)cc1OC | -1.0 | 0.0 | 2.8 | 6.3 | -0.1 | x | x | x
